Structures can show the parent of a compound that is named as a salt. Where two headings read alike, the source gives them in different places.

In one assay the target is T1, mouse Elp2 protein (Mus musculus, UniProt Q91WG4).
T1 sequence (Q91WG4 1-831): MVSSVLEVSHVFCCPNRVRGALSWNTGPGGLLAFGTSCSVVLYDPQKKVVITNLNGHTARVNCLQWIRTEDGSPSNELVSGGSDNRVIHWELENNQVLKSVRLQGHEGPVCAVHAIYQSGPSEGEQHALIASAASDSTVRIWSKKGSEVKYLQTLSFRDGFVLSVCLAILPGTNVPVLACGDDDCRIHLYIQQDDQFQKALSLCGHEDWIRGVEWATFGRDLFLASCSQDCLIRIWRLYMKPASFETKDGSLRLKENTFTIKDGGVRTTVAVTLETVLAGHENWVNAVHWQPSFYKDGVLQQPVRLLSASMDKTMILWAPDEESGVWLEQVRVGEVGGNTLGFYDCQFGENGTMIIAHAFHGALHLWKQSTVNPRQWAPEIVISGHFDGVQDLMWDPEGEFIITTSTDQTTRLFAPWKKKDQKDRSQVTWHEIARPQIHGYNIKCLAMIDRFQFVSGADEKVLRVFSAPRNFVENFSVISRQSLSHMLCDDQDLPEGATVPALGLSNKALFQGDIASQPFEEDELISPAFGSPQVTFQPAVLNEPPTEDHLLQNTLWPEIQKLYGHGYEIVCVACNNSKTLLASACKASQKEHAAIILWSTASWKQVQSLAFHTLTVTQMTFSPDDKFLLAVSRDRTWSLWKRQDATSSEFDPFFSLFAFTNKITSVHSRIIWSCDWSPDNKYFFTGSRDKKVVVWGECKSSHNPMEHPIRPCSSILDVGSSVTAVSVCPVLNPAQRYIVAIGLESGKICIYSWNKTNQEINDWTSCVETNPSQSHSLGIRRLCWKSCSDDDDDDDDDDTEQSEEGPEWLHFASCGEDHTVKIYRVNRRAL
Description: SPRi affinity measurement of chip-immobilized library compounds to Elp2 protein. The class given is binding.

Assay [1] deals with melanoma cells bearing B-Raf^V600E. As to conditions: cited from earlier work.
The test system of assay [2] is MC3T3-E1 cells. Description: Q-PCR of osteogenic differentiation marker genes, SD model. The class given is cell-based, mouse. Particulars: MC3T3-E1, day 7, with TNF-α. The method, boiled down: (§1)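 On day 7 after day-0 treatment (5 ng mL−1 TNF-α ± test compound; C2C12 also with 100 ng mL−1 BMP-2), 2 × 10^5 cells harvested. Total RNA by TRIzol, column-purified and DNase-treated; 0.25 μg reverse transcribed. COL-I, ALP, OCN, BMP-2, RUNX-2 and OSX measured by real-time Q-PCR with gene-specific primers. Normalised to β-actin by ΔΔCt. Triplicate.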

Assay [3] concerns C2C12 cells. Description: ALP staining and activity, inflammatory differentiation. As to conditions: Mus musculus, C2C12, read-out: EC50 based on ALP activity. The class given is cell-based.
Assay [4] deals with MC3T3-E1 cells. Description: ALP staining and activity, self-differentiation. The class given is cell-based. As to conditions: Mus musculus, MC3T3-E1, read-out: EC50 based on ALP activity. The method, boiled down:
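MC3T3-E1 cells in DMEM with 10% FBS and 1% penicillin/streptomycin at 37 °C, 5% CO2; plated at 50% confluence, 24 h. No inducer. On day 0, given ddH2O solvent or 5 ng mL−1 TNF-α ± test compound at eleven levels (10 nM–800 μM). On day 7: kit ALP stain; ALP activity by OD 405 nm, per μg BCA total protein; EC50 from ALP activity. Mean ± SEM, triplicate.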

Assay [5] relates to C2C12 cells. Description: Mineralization assessment by Alizarin Red S staining, ID model. It is filed as cell-based, mouse. Particulars: C2C12, day 35, with TNF-α, vs negative control (p < 0.05).
Assay [6] has as its system C2C12 cells. Description: Q-PCR of osteogenic differentiation marker genes, ID model. It is filed as cell-based, mouse. Particulars: C2C12, day 7, with TNF-α. The method, boiled down:
as §1

For assay [7], the system named is MC3T3-E1 cells. Put plainly: Mineralization assessment by Alizarin Red S staining, SD model. It is filed as cell-based, mouse. As to conditions: MC3T3-E1, day 35, with TNF-α, vs negative control (p < 0.05).
For assay [8], the system named is B-Raf^V600E dependented tumor xenograft models. As to conditions: orally dosed, without evidence of cytotoxicity; cited from earlier work.
Where [9] appears, read: SPRi, Elp2 200-3200 nM, 1:1 Langmuir binding.

Regarding `CC(C)N(CCC(c1ccccc1)c1cc(CO)ccc1O)C(C)C` (centres unmarked) [5-Hydroxymethyl tolterodine], on mouse Elp2 protein (setting [9]), binding was characterised by a dissociation constant (Kd) of 1.47 µM, the koff was determined as 0.0166 s⁻¹ and the kon turned out to be 11300 M⁻¹ s⁻¹.
`CNC[C@H](O)c1ccc(O)c(O)c1` [Epinephrine bitartrate]: on mouse Elp2 protein, the Kd amounted to 0.676 µM, the koff came to 0.000529 s⁻¹ and the kon came to 783 M⁻¹ s⁻¹.
On mouse Elp2 protein, `O=C1O[C@H](CO)[C@@H](O)[C@H](O)[C@H]1O` [Gluconolactone] gave a Kd of 31 µM, a koff of 0.0819 s⁻¹ and an on-rate constant (kon) of 2640 M⁻¹ s⁻¹.
The like results for `CC(C)NCC(O)c1ccc(O)c(O)c1` (centres unmarked) [Isoprenaline hydrochloride] were, in that order, 4.6 µM, 0.00454 s⁻¹ and 987 M⁻¹ s⁻¹.
As for `CCCS(=O)(=O)Nc1ccc(F)c(C(=O)c2c[nH]c3ncc(Cl)cc23)c1F` [PLX-4720], the ERK phosphorylation entry in assay [1] is given as “significantly inhibits”. Further, the “mRNA expression levels of COL-I, ALP, OCN, BMP-2, RUNX-2 and OSX” value with MC3T3-E1 cells [2] and in the assay on C2C12 cells [6] was “elevated” in each case. Moreover, the half-maximal effective concentration (EC50) in the assay on C2C12 cells [3] was found to be 10.3 µM; with MC3T3-E1 cells [4], 16.7 µM. The “Mineralization, Alizarin Red S stained spots” value in the assay on C2C12 cells [5] and with MC3T3-E1 cells [7] was “more stained spots compared with the negative control” in each case. The tumor growth entry in assay [8] is “tumor growth delays”.
In the case of `Cn1nnc2c(C(N)=O)ncn2c1=O` [Temozolomide], at mouse Elp2 protein, the Kd stood at 2.53 µM, the koff amounted to 0.000462 s⁻¹ and the kon was determined as 182 M⁻¹ s⁻¹.
With RK-33, on mouse Elp2 protein (setting [9]), the Kd turned out to be 0.481 µM, the off-rate (koff) is 2.59e-05 s⁻¹ and the kon worked out at 53.8 M⁻¹ s⁻¹.

Values taken from article PMC9059734 (RSC Advances, 2019).
